Data set [1] concerns the target Non-receptor tyrosine-protein kinase TYK2 (Homo sapiens) (UniProt P29597). Nature of the data set: Inhibition of JH1 catalytic domain of TYK2 (unknown origin) at 1 uM relative to control. Particulars: values are per cent of control. In short, it runs like this: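 Competitive binding panel (KinomeSCAN) of 100 kinases, with compound tested at 1 µM in duplicate. The read-out was percent inhibition relative to control.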

For data set [2], the target named is Bone morphogenetic protein receptor type-1A (Homo sapiens) (UniProt P36894). Description: Inhibition of BMPR1A (unknown origin) at 1 uM relative to control; values are per cent of control.
Chain of Bone morphogenetic protein receptor type-1A (Homo sapiens) (P36894 whole entry): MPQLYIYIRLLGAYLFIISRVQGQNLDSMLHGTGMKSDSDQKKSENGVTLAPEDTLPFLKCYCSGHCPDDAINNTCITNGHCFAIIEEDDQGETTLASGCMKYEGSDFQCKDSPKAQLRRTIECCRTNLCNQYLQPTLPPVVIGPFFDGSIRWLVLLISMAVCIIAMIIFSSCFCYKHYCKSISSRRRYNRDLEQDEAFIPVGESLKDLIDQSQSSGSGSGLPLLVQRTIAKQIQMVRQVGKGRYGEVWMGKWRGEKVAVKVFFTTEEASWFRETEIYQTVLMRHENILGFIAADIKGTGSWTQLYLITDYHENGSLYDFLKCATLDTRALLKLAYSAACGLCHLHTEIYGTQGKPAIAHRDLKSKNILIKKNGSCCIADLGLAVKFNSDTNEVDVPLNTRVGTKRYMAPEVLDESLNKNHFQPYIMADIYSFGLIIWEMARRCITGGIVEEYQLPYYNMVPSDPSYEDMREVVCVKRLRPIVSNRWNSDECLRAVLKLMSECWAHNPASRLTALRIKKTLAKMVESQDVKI
The target in data set [3] is Tyrosine-protein kinase ABL1 (Homo sapiens) (UniProt P00519). Nature of the data set: Inhibition of phosphorylated ABL1 (unknown origin) at 1 uM relative to control; values are per cent of control.
Chain of Tyrosine-protein kinase ABL1 (Homo sapiens) (P00519 whole entry): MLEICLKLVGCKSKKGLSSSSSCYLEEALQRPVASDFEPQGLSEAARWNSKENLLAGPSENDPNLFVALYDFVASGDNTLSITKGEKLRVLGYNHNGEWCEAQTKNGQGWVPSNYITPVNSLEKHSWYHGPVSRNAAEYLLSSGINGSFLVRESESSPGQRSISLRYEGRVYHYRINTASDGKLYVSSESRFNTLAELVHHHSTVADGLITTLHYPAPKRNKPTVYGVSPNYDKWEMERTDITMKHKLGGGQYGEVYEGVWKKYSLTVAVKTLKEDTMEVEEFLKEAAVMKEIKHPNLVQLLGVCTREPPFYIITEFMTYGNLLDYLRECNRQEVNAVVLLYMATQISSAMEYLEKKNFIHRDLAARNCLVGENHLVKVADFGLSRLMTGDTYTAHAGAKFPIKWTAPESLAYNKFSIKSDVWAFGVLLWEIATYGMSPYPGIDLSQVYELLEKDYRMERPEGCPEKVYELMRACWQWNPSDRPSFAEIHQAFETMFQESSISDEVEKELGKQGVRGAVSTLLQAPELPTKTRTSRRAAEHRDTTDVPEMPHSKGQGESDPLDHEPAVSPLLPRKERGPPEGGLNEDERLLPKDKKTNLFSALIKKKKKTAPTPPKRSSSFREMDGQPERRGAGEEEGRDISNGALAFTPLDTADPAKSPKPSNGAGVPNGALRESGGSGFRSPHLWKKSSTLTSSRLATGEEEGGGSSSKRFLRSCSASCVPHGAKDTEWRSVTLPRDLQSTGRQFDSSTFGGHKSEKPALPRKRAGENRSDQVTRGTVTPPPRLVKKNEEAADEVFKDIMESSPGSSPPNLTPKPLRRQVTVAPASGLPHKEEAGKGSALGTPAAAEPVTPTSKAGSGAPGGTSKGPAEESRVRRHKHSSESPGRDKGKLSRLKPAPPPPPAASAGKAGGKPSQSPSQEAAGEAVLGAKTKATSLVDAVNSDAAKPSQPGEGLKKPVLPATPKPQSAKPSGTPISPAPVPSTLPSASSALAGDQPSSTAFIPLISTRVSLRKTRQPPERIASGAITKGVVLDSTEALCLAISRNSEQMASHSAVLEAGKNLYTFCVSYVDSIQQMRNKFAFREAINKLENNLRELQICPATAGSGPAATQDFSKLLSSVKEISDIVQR
The target in data set [4] is T1, Serine/threonine-protein kinase PLK4 (Homo sapiens) (UniProt O00444).
T1 sequence (whole entry): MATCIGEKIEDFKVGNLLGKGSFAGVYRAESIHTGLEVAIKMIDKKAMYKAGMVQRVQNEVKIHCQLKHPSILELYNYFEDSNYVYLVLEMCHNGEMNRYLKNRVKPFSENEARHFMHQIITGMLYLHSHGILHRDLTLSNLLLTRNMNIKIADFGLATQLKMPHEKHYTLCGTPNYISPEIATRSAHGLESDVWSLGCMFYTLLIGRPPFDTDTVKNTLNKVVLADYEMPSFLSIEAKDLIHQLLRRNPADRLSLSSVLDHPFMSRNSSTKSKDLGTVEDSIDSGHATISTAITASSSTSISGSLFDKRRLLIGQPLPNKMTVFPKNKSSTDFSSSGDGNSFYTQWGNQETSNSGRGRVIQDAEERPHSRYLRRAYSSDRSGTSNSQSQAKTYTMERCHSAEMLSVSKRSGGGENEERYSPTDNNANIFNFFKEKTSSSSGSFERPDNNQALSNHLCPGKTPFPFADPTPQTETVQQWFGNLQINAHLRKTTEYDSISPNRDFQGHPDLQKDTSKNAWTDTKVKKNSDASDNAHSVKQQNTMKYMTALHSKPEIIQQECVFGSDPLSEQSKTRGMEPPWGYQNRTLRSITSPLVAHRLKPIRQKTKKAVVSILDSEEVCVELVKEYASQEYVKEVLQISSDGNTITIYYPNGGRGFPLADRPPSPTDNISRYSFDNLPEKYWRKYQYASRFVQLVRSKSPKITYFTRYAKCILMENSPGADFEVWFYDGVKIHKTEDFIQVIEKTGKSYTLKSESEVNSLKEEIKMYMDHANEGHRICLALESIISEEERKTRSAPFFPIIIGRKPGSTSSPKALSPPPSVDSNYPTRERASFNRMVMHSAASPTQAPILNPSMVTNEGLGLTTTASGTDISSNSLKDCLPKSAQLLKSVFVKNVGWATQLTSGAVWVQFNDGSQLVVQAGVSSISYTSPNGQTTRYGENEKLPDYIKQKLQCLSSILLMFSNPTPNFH
Nature of the data set: Inhibition of PLK4 (unknown origin) at 1 uM relative to control. Particulars: values are per cent of control. In short, it runs like this:
(§1)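 KinomeSCAN competitive binding panel of 100 kinases; compounds tested at 1 µM in duplicate; read-out is percent […] control.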

In data set [5] the target is T2, Phosphatidylinositol 4,5-bisphosphate 3-kinase catalytic subunit delta isoform (Homo sapiens) (UniProt O00329).
T2 sequence (whole entry): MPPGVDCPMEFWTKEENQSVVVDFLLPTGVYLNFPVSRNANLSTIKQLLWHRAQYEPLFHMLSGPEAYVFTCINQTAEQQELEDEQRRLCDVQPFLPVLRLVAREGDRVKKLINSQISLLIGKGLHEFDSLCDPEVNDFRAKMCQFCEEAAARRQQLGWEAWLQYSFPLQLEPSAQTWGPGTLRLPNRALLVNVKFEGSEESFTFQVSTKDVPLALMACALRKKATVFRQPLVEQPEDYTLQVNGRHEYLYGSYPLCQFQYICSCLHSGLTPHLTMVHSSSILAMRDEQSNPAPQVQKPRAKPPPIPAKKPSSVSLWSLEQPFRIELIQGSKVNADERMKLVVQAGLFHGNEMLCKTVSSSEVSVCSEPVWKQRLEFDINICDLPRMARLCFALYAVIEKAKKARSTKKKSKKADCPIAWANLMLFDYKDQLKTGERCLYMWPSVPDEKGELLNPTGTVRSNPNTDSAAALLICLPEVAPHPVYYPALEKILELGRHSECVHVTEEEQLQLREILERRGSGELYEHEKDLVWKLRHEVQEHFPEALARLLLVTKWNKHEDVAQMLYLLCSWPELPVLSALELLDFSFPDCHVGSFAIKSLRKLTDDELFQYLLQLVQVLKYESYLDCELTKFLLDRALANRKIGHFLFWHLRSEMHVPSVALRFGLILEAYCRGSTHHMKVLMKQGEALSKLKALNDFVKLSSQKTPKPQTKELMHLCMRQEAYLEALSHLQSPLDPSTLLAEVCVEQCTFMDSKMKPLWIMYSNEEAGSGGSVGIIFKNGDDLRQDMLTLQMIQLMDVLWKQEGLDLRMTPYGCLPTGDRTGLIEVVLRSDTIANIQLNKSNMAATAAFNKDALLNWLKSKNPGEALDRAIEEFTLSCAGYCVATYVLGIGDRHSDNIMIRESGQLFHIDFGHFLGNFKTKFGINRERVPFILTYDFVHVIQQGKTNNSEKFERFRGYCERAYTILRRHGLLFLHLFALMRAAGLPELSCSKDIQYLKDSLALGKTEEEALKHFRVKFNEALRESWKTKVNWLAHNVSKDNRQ
Nature of the data set: Inhibition of PIK3CD (unknown origin) at 1 uM relative to control. The settings on record: values are per cent of control. In short, it runs like this:
as §1

In data set [6] the target is Mitogen-activated protein kinase 14 (Homo sapiens) (UniProt Q16539). Nature of the data set: Inhibition of p38-alpha (unknown origin) at 1 uM relative to control; values are per cent of control.
Chain of Mitogen-activated protein kinase 14 (Homo sapiens) (Q16539 whole entry): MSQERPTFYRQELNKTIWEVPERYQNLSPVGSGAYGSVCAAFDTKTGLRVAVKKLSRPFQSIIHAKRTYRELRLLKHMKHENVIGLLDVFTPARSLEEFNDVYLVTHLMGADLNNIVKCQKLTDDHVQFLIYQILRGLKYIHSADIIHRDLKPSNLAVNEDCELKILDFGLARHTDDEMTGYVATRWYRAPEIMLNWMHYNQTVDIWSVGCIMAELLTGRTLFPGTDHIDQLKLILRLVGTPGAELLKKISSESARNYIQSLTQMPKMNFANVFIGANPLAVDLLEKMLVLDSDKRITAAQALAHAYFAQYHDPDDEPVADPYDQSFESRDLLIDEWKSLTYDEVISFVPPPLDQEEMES
Data set [7] deals with Dual specificity protein kinase CLK2 (Homo sapiens) (UniProt P49760). Description: Inhibition of CLK2 (unknown origin) at 1 uM relative to control; values are per cent of control.
Chain of Dual specificity protein kinase CLK2 (Homo sapiens) (P49760 whole entry, looked up): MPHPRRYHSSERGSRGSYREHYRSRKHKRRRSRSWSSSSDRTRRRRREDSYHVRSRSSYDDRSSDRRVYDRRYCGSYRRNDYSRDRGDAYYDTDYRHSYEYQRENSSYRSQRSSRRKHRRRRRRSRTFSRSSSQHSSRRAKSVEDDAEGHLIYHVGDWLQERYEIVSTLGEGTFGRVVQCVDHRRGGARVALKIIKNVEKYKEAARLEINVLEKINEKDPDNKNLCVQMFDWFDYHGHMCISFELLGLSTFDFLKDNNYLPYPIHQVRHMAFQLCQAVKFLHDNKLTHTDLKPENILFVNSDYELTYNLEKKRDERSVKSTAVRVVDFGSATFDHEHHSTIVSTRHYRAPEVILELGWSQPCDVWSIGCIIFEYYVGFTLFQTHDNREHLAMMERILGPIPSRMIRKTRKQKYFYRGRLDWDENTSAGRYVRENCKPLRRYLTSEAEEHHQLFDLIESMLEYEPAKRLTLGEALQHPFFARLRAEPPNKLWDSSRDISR
Data set [8] addresses Serine/threonine-protein kinase PAK 2 (Homo sapiens) (UniProt Q13177). Nature of the data set: Inhibition of PAK2 (unknown origin) at 1 uM relative to control. The settings on record: values are per cent of control. In short, it runs like this: as §1
Data set [9] is described as follows: Intrinsic clearance in mouse liver microsomes at 1 uM after 30 mins by reverse phase HPLC analysis in presence of NADPH. Format: ADME. The settings on record: read-out: CLH. In short, it runs like this:
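Reactions were stopped with MeCN after 0 or 30 min. Samples were analysed by reverse-phase HPLC–tandem MS to give intrinsic clearance (µl/min/mg).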
On the technique in general: Microsomes from liver hold many membrane-bound enzymes, among them those of drug oxidation.

For a further data set, the system named is HCT-116. Nature of the data set: Inhibition of DNA synthesis in human HCT116 cells after 2 days by BrdU incorporation assay. Format: functional, cell-based. Particulars: HCT-116, 48 h. (In general: Uptake of a labelled nucleoside into DNA is a usual measure of proliferation.)

Chain of Serine/threonine-protein kinase PAK 2 (Homo sapiens) (Q13177 whole entry): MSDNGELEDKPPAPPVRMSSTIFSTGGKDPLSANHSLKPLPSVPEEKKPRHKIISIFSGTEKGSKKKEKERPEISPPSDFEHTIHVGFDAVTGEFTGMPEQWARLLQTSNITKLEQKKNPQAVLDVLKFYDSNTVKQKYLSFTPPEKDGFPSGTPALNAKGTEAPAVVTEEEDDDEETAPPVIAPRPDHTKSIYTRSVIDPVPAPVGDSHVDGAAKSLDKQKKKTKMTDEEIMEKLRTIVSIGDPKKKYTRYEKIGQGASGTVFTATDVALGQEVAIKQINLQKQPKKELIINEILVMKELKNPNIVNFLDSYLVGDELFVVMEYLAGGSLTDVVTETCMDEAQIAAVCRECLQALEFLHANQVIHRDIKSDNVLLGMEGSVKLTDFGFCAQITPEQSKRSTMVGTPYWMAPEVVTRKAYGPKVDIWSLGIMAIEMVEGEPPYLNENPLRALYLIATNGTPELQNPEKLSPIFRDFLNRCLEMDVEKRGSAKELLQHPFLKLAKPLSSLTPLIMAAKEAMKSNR
Chain of Non-receptor tyrosine-protein kinase TYK2 (Homo sapiens) (P29597 whole entry, the tested form may be a part): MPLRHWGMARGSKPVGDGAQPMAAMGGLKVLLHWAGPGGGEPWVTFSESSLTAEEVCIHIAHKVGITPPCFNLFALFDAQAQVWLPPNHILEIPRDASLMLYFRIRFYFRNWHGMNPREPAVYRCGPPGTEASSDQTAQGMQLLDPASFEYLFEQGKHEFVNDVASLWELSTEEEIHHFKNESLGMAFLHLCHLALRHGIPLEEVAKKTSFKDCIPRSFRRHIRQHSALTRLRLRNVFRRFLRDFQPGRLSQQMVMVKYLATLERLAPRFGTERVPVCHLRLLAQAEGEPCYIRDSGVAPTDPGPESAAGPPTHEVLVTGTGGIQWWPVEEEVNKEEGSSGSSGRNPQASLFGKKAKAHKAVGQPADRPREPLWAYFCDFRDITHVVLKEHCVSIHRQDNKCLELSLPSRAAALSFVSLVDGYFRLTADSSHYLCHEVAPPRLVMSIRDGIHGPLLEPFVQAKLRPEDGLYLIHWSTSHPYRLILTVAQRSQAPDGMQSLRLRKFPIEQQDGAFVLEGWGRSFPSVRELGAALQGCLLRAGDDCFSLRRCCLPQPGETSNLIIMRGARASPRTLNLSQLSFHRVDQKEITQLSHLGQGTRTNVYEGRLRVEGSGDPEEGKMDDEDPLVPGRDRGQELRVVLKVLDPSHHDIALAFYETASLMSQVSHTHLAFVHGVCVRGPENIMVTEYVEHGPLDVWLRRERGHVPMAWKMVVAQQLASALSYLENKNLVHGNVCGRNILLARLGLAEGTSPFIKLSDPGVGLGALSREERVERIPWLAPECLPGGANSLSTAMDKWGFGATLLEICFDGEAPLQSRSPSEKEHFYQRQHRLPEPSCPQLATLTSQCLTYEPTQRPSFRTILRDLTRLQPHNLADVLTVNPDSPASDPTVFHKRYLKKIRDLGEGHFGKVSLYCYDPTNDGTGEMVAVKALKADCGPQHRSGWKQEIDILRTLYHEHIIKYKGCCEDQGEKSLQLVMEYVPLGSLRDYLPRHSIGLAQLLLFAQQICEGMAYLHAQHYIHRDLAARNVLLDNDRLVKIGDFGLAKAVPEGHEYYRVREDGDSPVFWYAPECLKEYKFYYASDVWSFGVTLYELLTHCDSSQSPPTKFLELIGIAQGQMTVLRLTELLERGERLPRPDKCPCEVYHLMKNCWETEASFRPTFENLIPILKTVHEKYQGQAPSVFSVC

One may read the IC50 as the concentration needed to halve the response being measured. The low end stands for inhibition by little substance, the high end for a need for much substance. Turning to `NC(=O)c1sc(-c2ccnc(N)n2)nc1-c1ccc(Cl)cc1Cl`, the residual binding, % of control in data set [1] is 100%; in data set [4] it was 92%; in data set [5], 78%; in [8] it was 100%. Moreover, the residual activity came to 94% in data set [2], 100% in data set [3], 95% in data set [6] and 7.9% in data set [7]. For the same compound, the microsomal CLint at 1 µM in data set [9] stood at 57 µL/min/mg. Also, in the data set on HCT-116, the IC50 stood at 2.6 µM.

In the case of `CCOC(=O)c1sc(-c2ccncc2)nc1O`, the residual binding, % of control in data set [1] turned out to be 100%; in data set [4], 100%; in data set [5], 97%; in data set [8], 99%. Besides, the residual activity was 82% in data set [2], 100% in [3], 76% in [6] and 86% in data set [7].

On to `COc1ccc(-c2nc(-c3ccnc(N)n3)sc2C(N)=O)c(Cl)c1`, for which the residual binding, % of control came to 94% in data set [1], 100% in [4], 55% in data set [5] and 89% in [8]. The residual activity was found to be 81% in [2], 90% in data set [3], 100% in data set [6] and 10% in data set [7]. In addition, the microsomal CLint at 1 µM in [9] was determined as 155 µL/min/mg. This compound also yielded an IC50 with HCT-116 of 6.9 µM.

These data come from ChEMBL document CHEMBL3259739, “Synthesis and structure-activity relationship of trisubstituted thiazoles as Cdc7 kinase inhibitors” (Eur J Med Chem, 2014).
